Rows were chosen to be rich in hits. Some 1.2% of all compounds tested hit in one or more screens of this group.
TRPN1 ag = agonists of zebrafish TRPN1 channel; HEK293 zebrafish TRPN1-YFP, Fluo-8 calcium fluorescence; 100% = response to 87 µM carbachol; activation, % at 3 µM; hit rate 0.18% among 220,000; AID 1424;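 active means activation above its plate's cutoff, the mean activation of test wells on that plate plus 3 SD, cut at about 19% in these data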
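Material: zebrafish TRPN1-YFP in HEK293 cells. Doses: one dose of 3 µM, 0.3% DMSO. Incubation: dye 1 h 37 °C plus 30 min RT. Measured by: intracellular calcium fluorescence with Fluo-8.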
CHO-K1 Ca PAM = nonselective activator or artifact in parental CHO-K1 calcium assay; hit rate 0.02% among 360,000; AID 602247; ATP EC20, Fluo-8 calcium fluorescence; 0% at ATP EC20, 100% at ATP max; activation, % at 3 µM;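 active means activation above the run cutoff, the mean activation of all test compounds plus 3 SD, cut at about 40% in these data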;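 further: peak over basal fluorescence ratio in a 140 s read after ATP addition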
TRPML3 ag = activates the human TRPML3 channel | Q8TDD5 | HEK293 TRPML3-YFP, Fluo-8 calcium fluorescence; 100% = the carbachol control signal | activation, % at 3 µM | hit rate 0.29% among 220,000 | AID 1448;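 active means activation above its plate's cutoff, the mean activation of the plate's test wells plus 3 SD, cut at about 12% in these data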
Target sequence (Q8TDD5 whole entry, looked up): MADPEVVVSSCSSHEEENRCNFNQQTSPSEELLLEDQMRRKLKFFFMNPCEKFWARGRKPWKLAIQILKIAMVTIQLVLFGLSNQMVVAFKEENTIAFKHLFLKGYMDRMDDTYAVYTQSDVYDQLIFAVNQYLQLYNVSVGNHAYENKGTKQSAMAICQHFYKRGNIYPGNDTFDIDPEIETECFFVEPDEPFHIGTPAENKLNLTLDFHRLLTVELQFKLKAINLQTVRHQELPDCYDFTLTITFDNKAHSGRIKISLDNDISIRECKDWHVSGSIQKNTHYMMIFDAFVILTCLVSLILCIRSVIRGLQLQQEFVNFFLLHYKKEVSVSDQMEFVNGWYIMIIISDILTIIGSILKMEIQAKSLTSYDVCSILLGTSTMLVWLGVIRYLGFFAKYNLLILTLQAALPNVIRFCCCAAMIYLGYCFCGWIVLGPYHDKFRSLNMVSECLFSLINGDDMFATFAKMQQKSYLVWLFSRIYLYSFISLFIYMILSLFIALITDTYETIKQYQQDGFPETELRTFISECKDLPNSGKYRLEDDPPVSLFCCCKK
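Material: TRPML3-YFP stable HEK293 cells | Dosing: One concentration, 3 µM nominal, 0.3% DMSO | Timing: 125 s total fluorescence read per well | Technique: Fluo-8 calcium dye fluorescence, ex 470-495, em 515-575 nm | Measure: Percent activation from peak-to-basal fluorescence ratio, scaled between DMSO and carbachol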
CHO-K1 Ca ag = counter-screen for M1 agonists: effect in parental CHO-K1 cells; Fluo-8 calcium fluorescence; scaled to maximal ATP response, vehicle zero; activation, % at 3 µM; hit rate 0.48% among 360,000; AID 602248; in the data active means activation above about 15%;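 further: untransfected CHO-K1 host cells lacking M1 receptor as counterscreen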
CHO-K1 Ca antag = counter-screen for M1 antagonists: effect in parental CHO-K1 cells; hit rate 0.6% among 360,000; ATP-induced calcium, Fluo-8 fluorescence; inhibition, % at 3 µM; AID 602250;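 active means inhibition above a per-plate cutoff, the plate's mean sample inhibition plus 3 SD, cut at about 24% in these data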
Hits are given with their value; 0 = inactive; - = no result given.

SMILES	TRPN1 ag	CHO-K1 Ca PAM	TRPML3 ag	CHO-K1 Ca ag	CHO-K1 Ca antag
COc1cccc(CN2CCN(Cc3cc4ccccc4[nH]3)CC2CCO)c1 (centres undefined)	28	0	0	0	0
O=C(O)Cc1ccc(NC(=O)c2cccc(NC(=O)c3ccco3)c2)cc1	0	0	0	0	28
O=C(O)c1ccc(N/N=C/c2cn(Cc3ccccc3F)c3ccccc23)cc1	0	0	0	23	0
CCCc1cc(NCc2ccccn2)n2c(nc3ccccc32)c1C#N	0	0	0	15.1	0
COc1ccc(N=C(C)C2C(=O)c3ccccc3C2=O)cc1	-	0	-	0	0
Cn1nc(C(=O)Nc2cc(Cl)ccc2N2CCCC2)c2ccccc2c1=O	-	0	-	0	0
COc1ccc(CN(C)C(=O)c2cc(-c3ccccc3)nc3ccc(C)cc23)c(OC)c1OC	-	0	-	18	0
CC1(c2nc3ccccc3[nH]2)CCC(=O)N1Cc1cccs1 (centres undefined)	-	0	-	0	0
CN(C)c1ccc(NC(=O)c2cccc(C(=O)Nc3ccc(N(C)C)cc3)n2)cc1	0	0	0	0	27.5
Nc1ccc2nc3c(=O)n(C4CCCCC4)c(=O)[nH]c3nc2c1	79.5	0	43.1	95.3	29.9
Cc1ccc2nc(SCC(=O)NCc3ccc4c(c3)OCO4)nc(=O)n2c1	-	0	-	0	26
CCCCN(CC)C(=O)c1cc2cc3ccc(OC)cc3nc2o1	0	0	0	0	25.1
CCn1c(CN2CCC(C)CC2)nc2cc(S(=O)(=O)N3CCCCC3)ccc21	-	0	-	0	0
CCOC(=O)CC1C(=O)NCCN1c1nc2ccc(C)cn2c(=O)c1/C=C1\SC(=S)N(C(C)CC)C1=O (centres undefined)	20	-	0	-	-
Cc1ccc(S(=O)(=O)N2CCOCC2)cc1NC(=O)COC(=O)CNC(=O)c1ccc(Oc2ccccc2)cc1	0	0	0	0	25
c1csc(-c2ccc3nncn3c2)c1	-	0	-	0	0
CC(C)CNC(=O)CSc1nc(-c2cccs2)cc(C(F)(F)F)n1	0	0	0	0	24
O=C(c1cc2ccccc2o1)N1CCC(N2CCC(C(=O)N3CCCC3)CC2)CC1	0	0	0	0	24.1
COc1ccc(CNS(=O)(=O)CCNC(=O)c2ccc3c(c2)OCO3)cc1	-	0	-	0	23.9
O=C(CCn1c(=S)[nH]c2cc3c(cc2c1=O)OCO3)NCCc1ccccc1Cl	-	0	-	0	0
CN1CCN(S(=O)(=O)c2cccc(C(=O)N(Cc3nnc(-c4ccccc4Cl)o3)C3CC3)c2)CC1	-	0	-	16.9	0
CCCC1=NN2C(=N)/C(=C\c3cc(C)n(Cc4ccccc4)c3C)C(=O)N=C2S1	0	0	0	27	0
CCCCC[C@@H](C)N1C[C@@H](COCc2ccccc2)Oc2cc(N3CCC[C@H]3COC)ccc2S1(=O)=O	-	0	-	0	0
CN(C)S(=O)(=O)N1CCC(Oc2cccc(C(=O)NC3CCCCCC3)c2)CC1	-	0	-	15.2	0
Cc1cccc(NC(=S)NCc2ccco2)n1	0	0	0	17	0
SMILES	TRPN1 ag	CHO-K1 Ca PAM	TRPML3 ag	CHO-K1 Ca ag	CHO-K1 Ca antag
CC1(C)CC(=O)C=C(c2ccc(-c3cnc4ccccc4c3)cc2)C1=O	-	0	-	0	0
Cc1ccccc1NC(=O)Cn1nc(-c2ccccc2)nc1-c1ccccc1	0	0	0	0	24
CC(=O)c1c(C)[nH]c(C(=O)OCC(=O)NCc2ccccc2)c1C	-	0	-	0	0
Cc1cccnc1C(NC(=O)C1CCN(Cc2cn(C)c3ccccc23)CC1)c1ccc(Cl)cc1 (centres undefined)	-	0	-	0	0
OC(c1ccc(-c2ccccc2)cc1)c1ncc(-c2ccc(C(F)(F)F)cc2)[nH]1 (centres undefined)	-	0	-	0	0
CCC(CC)C(=O)N(C)c1c(C)nc2c(OCc3ccc(C(F)(F)F)cc3)cccn12	-	0	-	0	0
CS(=O)(=O)c1ccc2nc(NC(=O)Nc3ccc(Cl)c(Cl)c3)sc2c1	0	0	0	0	0
CCN1CCN(S(=O)(=O)c2ccc(Cl)c(C(=O)N(C)Cc3ccc(F)cc3)c2)CC1	-	0	-	0	0
COCCNC(=O)C1CCCN(C(=O)c2ccc3sccc3c2)CC1 (centres undefined)	-	0	-	0	0
CC(=O)c1c(C)[nH]c(C(=O)COC(=O)COc2ccccc2)c1C	-	0	-	0	0
O=C1COc2ccccc2C(c2nc3ccccc3[nH]2)N1C1CC1 (centres undefined)	-	0	-	0	0
CC(C)OC(=O)NCCOC(=O)Nc1ccc(Cl)c(Cl)c1	0	0	0	0	0
FC(F)(F)c1cnc(N2CCCN(C(=S)Nc3ccccc3)CC2)c(Cl)c1	0	0	0	17	0
Cc1ccsc1C(=O)N(Cc1nnc(-c2ccccc2Cl)o1)C1CC1	-	0	-	0	0
CCCOc1ccc(Br)cc1CSC(=N)N	0	0	0	35.7	0
O=C(CSCc1ccc(Cl)cc1)Nc1cc([N+](=O)[O-])ccc1O	25	0	18	0	0
Cc1ccc(S(=O)(=O)N2CCCC(C(=O)NCCc3ccc(Cl)cc3)C2)cc1 (centres undefined)	-	0	-	0	0
CC(Sc1nnc(CN2CCCC2)n1Cc1ccccc1)C(=O)Nc1ccc(F)cc1Cl (centres undefined)	-	0	-	0	23.8
COc1cc(/C=C/C(=O)OCC(=O)c2ccc[nH]2)ccc1O	-	0	-	0	0
Cc1ccc(S(=O)(=O)N2CCOCC2)cc1NC(=O)COC(=O)CNC(=O)c1ccc(C(C)(C)C)cc1	0	0	0	0	0
N#Cc1cc(C(=O)c2ccccc2O)cn(-c2nccs2)c1=O	47.0	0	33.6	72.2	24.5
O=C(CN1c2cccc3cccc(c23)S1(=O)=O)NCc1ccccc1Cl	-	0	-	0	0
CC1CCCN(S(=O)(=O)c2ccc(C(=O)Nc3nnc(C4CC4)o3)cc2)C1 (centres undefined)	-	0	-	0	25
COc1ccc(CN2CCN(Cc3cccc(OC)c3)C(CCO)C2)cc1 (centres undefined)	0	0	0	0	0
C[C@@H]1CN([C@H](C)CO)C(=O)c2c(c3ccccc3n2C)-c2ccccc2CO[C@H]1CN(C)Cc1ccc(Oc2ccccc2)cc1	-	0	-	0	0
SMILES	TRPN1 ag	CHO-K1 Ca PAM	TRPML3 ag	CHO-K1 Ca ag	CHO-K1 Ca antag
O=C(CCN1C(=O)C2C3C=CC(C3)C2C1=O)N1CCN(c2ccccn2)CC1 (centres undefined)	0	0	0	0	0
O=C(Cn1c(-c2ccccn2)nc2ccccc21)N/N=C/c1ccccn1	0	0	0	0	30
O=C(CCCC(=O)NNC(=O)Nc1ccccc1)NNC(=O)Nc1ccccc1	0	0	0	0	28
CCCCNC(=S)Nc1ccc(Cl)cc1	0	0	0	0	30.6
O=C(N/N=C\c1c(O)ccc2ccccc12)c1cncc(Br)c1	-	0	-	39	0
O=C(Nc1ccc(F)c(Cl)c1)C1Cc2c(-c3cccc(F)c3)ccnc2O1 (centres undefined)	-	0	-	0	0
COc1ccc(-c2cc(-c3ccccc3O)[nH]n2)cc1OC	0	0	0	0	25.1
